Wee1 stabilizer: Wee1 degradation inhibitors, primary screen, cell-based, HeLa, Wee1K328M-luciferase, luminescence | 220,000 compounds, 1.2% hits | HeLa Luc-Wee1K328M stability; 100% = proteasome inhibitor MG132 effect | reporter increase, % at 5 µM | AID 1321, 2008;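 active means activation above the mean of all tested compounds plus 3 SD, set per screening run, cut at about 8.8% in these data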;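 further: cells exposed to compound for 20 h before luminescence read; 0% = DMSO alone and 100% = MG132 at 30 µM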
Runt-SMMHC FRET: inhibitors of RUNX1 Runt–CBFb-SMMHC binding, primary screen, biochemical, FRET, Cerulean-Runt, Venus-CBFb-SMMHC, uHTS; Cerulean-Runt/Venus-CBFb-SMMHC FRET ratio 530/480, 1 h; 220,000 compounds, 0.74% hits; Runt-related transcription factor 1 (Homo sapiens) + Core-binding factor subunit beta …; inhibition, % at 20 µM;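 active means mean inhibition across duplicate retests at 20 µM reaching about 50%, limit read from the data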;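 further: 0% = DMSO wells and 100% = wells with excess untagged CBFb-SMMHC; inhibitors lower the FRET ratio by blocking Runt binding to CBFb-SMMHC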
Target sequence (Q01196 whole entry, looked up): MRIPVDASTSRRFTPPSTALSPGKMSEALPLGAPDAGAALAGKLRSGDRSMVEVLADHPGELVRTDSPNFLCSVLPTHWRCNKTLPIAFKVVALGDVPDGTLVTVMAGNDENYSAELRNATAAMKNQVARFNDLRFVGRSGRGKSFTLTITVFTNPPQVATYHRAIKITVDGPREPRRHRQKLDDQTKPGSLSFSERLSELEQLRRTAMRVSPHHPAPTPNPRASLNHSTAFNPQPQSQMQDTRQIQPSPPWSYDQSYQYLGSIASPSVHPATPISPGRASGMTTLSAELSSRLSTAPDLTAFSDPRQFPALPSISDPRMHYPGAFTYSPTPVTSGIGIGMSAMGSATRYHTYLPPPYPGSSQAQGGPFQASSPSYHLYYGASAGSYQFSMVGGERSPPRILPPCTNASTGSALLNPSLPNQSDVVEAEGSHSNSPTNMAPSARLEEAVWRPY
Target sequence (Q13951 whole entry, looked up): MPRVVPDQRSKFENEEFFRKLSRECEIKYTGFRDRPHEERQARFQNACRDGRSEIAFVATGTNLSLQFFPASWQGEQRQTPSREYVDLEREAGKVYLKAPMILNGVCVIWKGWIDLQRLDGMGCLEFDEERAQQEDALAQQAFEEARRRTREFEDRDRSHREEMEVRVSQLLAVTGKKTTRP
AI-2 QS modul: Vibrio harveyi AI-2 quorum sensing modulators, primary screen, JMH597 strain, luminescence/OD600 ratio; 300,000 compounds, 0.4% hits; Vibrio harveyi JMH597 AI-2 luminescence/OD600 ratio, 9 h; active compounds read low; strain lacks LuxN and CqsS sensors; 0 = neutral-control median; activity change, % at 7.5 µM; in the data active means activity change below about -75%, passing the limit was not always enough;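 further: luminescence divided by OD600 gain over 9 h not by final OD600 alone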
KLK7 zymogen act: proKLK7 zymogen activators, primary screen, biochemical, fluorescence intensity; Kallikrein-7 (Homo sapiens), P49862; purified proKLK7, EDANS-DABCYL substrate fluorescence; 100% is mature enzyme control, 0% vehicle; activation, % at 7 µM; 370,000 compounds, 0.9% hits;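 active means activation above the mean of all tested compounds plus 3 SD, computed per campaign excluding outliers beyond control limits, cut at about 13% in these data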
RanGTP-Imp inh: inhibitors of RanGTP-importin-beta interaction, primary screen, biochemical, FRET, CFP-Ran, YFP-importin-beta, homogeneous | cell-free CFP-Ran/YFP-importin-beta FRET ratio | inhibition, % (concentration not given with the values) | AID 2216, 2009 | 300,000 compounds, 1.1% hits;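 active means more than half of the replicate wells show a fall in the fluorescence ratio signal beyond about 16%, limit read from the data, passing the limit was not always enough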;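 further: 0% = DMSO wells and 100% = Ran loaded with GDP instead of GTP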
Runt-CBFb FRET: inhibitors of RUNX1 Runt–CBFb binding, primary screen, biochemical, FRET, Cerulean-Runt, Venus-CBFb, uHTS; Cerulean-Runt/Venus-CBFb FRET ratio 530/480, 1 h; inhibition, % at 20 µM; 220,000 compounds, 0.46% hits; AID 1496, 2009;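 active means inhibition over about 50% at 20 µM in the single-dose screen, limit read from the data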;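 further: 0% = DMSO wells and 100% = excess unlabeled CBFb competitor control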
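Assay system: Cerulean-Runt domain fusion protein, energy donor; Signal: fluorescence energy transfer, 422 nm excitation, 530/480 nm emission; Timing: 1 h compound exposure, room temperature; Control set: unlabeled CBFb; Medium: Tris buffer pH 7.5 with salts and BSA; Compound: single test concentration of 20 µM, 1% DMSO final; Probe or stimulus: Venus-CBFb 100 nM.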
* marks the source's active call; other numbers are inactive results; ? = inconclusive; . = not tested or not shown. A selection: hits, their analogues and other compounds. The true share with any hit is near 2.9%.

SMILES	Wee1 stabilizer	Runt-SMMHC FRET	AI-2 QS modul	KLK7 zymogen act	RanGTP-Imp inh	Runt-CBFb FRET
CC(C)c1[nH]nc2c1C1(CCN(Cc3ccccc3)CC1)C(C#N)=C(N)O2	-2.2	59.1*	13.0	1.6	20.6*	49.7
Nc1nn(-c2ccccc2)c(N)c1N=Nc1ccc2c(c1)OCO2	9.8*	-2.1	6.4	0.1	-0.2	-3.4
COc1ccc(/C=C(/NC(=O)c2cccc([N+](=O)[O-])c2)C(=O)O)cc1	-1.2	2.8	2.7	0.4	5.8	-0.2
CN(CC(=O)NCc1ccccc1Cl)CC(=O)Nc1ccccc1Br	.	.	.	0.2	.	.
O=S(=O)(c1cnc[nH]1)N1CCCCCC1	12.9*	1.9	22.0	-0.2	-2.6	0.7
Cc1cccn2c(CNCC3(c4ccccc4)CCCC3)c(C(=O)N3CCOCC3)nc12	4.0	3.9	3.5	-0.2	-1.4	-1.0
CC(c1c[nH]c2ccccc12)c1cn(C)c2ccccc12 (configuration not stated)	.	.	.	0.3	.	.
Cc1ccc(-c2cc(C(=O)O)c3cc(Br)ccc3n2)o1	9.0*	35.8	8.4	7.4	-5.8	45.2
O=C(NCc1ccccc1)[C@H]1CCCN1C(=O)[C@H]1CCCN1C(=O)c1ccc(F)c(F)c1	.	.	.	0.4	.	.
CC(C)c1ccc(/C=N/NC(=O)c2ccccc2Cl)cc1	8.9*	0.1	?	-0.4	-0.4	-3.7
Cc1ccc([N+](=O)[O-])cc1NCC(=O)NN	-0.6	-0.4	8.2	-0.3	-1.2	2.5
COC(=O)[C@]12C[C@H](CC(=O)NCCC(C)C)C(=O)N(Cc3ccco3)C1=C[C@H](C1CCCC1)O[C@@H]2C	.	.	.	0.2	.	.
O=C1NC(=S)N/C1=C/c1ccc2ccccc2c1	.	.	4.1	-0.1	25.8*	.
COc1cccc(C(=O)Nc2nnc(-c3ccc(Cl)cc3)o2)c1	.	1.5	-87.2*	-0.7	-3.0	-0.2
COc1ccc(C(CC(=O)O)NS(=O)(=O)c2ccc3c(c2)N(C(C)=O)CC(C)O3)cc1 (configuration not stated)	.	.	21.1	0.2	?	.
COC(=O)CCN1CCC2CC1c1cc(Cl)ccc12 (configuration not stated)	.	.	.	-0.3	.	.
COc1ccc2nc3cccc(OC)c3nc2c1	2.4	-33.7	43.3	-1.4	-10.2	-5.7
Cc1c(C)n(CC(O)CN2CCOCC2)c2ccccc12 (configuration not stated)	-3.6	-2.5	20.2	0.2	7.4	-2.0
CCOc1cccc(CN2CCN(CCc3ccccc3)C(CCO)C2)c1O (configuration not stated)	-2.6	0.6	31.3	-0.2	-2.3	-0.5
CCc1c(C)c(C#N)c2nc3ccccc3n2c1NCCOC	.	.	15.3	1.8	?	.
COc1ccc(Cn2c(O)c(/C=N/NC(=O)c3cccnc3)c3ccccc3c2=O)cc1	-1.1	86.0*	-35.9	-4.3	9.5	20.6
O=S(=O)(c1ccc(F)c(F)c1)N1CCN(S(=O)(=O)c2cccs2)CC1	.	.	20.2	-0.3	6.0	.
CCNc1nc2ccccc2[nH]1	9.8*	2.3	9.5	-0.8	0.1	1.8
c1ccc2oc(C3=NNC(=NC4CC4)SC3)cc2c1	15.0*	19.3	18.9	-0.4	11.2	31.9
